Results published in ChEMBL document CHEMBL1157072 (Bioorg Med Chem, 2010).
Converted amounts (≈) assume the structure as drawn.

Tests used:
Staphylococcus aureus [1] = assay: microbe, parasite or virus in culture; settings: isolate d20A1
Staphylococcus aureus [2] = assay: Antibacterial activity against Staphylococcus aureus NCTC 8325 after 16 to 20 hrs by broth microdilution method; assay type: functional
Method in brief: (§1)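 Broth microdilution in cation-adjusted Mueller Hinton broth. Compounds were serially diluted twofold in DMSO at 50-fold final strength (2% DMSO final). The inoculum was 1 × 10^4 cells per well. Plates were incubated at 37 °C for 16–20 h, and growth was read as absorbance at 600 nm.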

[3] = Selectivity ratio of MIC for MBX-1090-resistant Staphylococcus aureus isolate d20A1 to MIC for Staphylococcus aureus NCTC 8325; assay type: functional
Method in brief: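 Ratio of resistant-mutant MIC to NCTC 8325 MIC. Both MICs came from broth microdilution in cation-adjusted MHB with 2% DMSO final and 1 × 10^4 cells per well, incubated at 37 °C for 16–20 h and read at 600 nm.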

Staphylococcus aureus [4] = assay: Antibacterial activity against Staphylococcus aureus NCTC 8325 harboring genetic deletion of mepRA gene after 16 to 20 hrs by broth microdilution method; assay type: functional
Method in brief: as §1

Staphylococcus aureus [5] = assay: Antibacterial activity against Staphylococcus aureus NCTC 8325 harboring genetic deletion of mepR gene after 16 to 20 hrs by broth microdilution method; assay type: functional
Method in brief: as §1

Staphylococcus aureus [6] = assay: Antibacterial activity against Staphylococcus aureus NCTC 8325 carrying expression vector pG154 with mepA gene after 16 to 20 hrs by broth microdilution method in presence of anhydrous tetracycline; assay type: functional
Method in brief: (§2)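 Broth microdilution in cation-adjusted MHB containing anhydrous tetracycline at 100 ng/ml final to induce the pG154 expression vector. Twofold DMSO compound dilutions were used (2% DMSO final) with 1 × 10^4 cells per well. Incubation was 37 °C for 16–20 h, and absorbance was read at 600 nm.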

Staphylococcus aureus [7] = assay: Antibacterial activity against Staphylococcus aureus NCTC 8325 harboring genetic deletion of mepRA gene and carrying expression vector pG154 after 16 to 20 hrs by broth microdilution method in presence of anhydrous tetracycline; assay type: functional
Method in brief: as §2

Staphylococcus aureus [8] = assay: Antibacterial activity against Staphylococcus aureus NCTC 8325 carrying expression vector pG154 after 16 to 20 hrs by broth microdilution method; assay type: functional
Method in brief: as §1

Staphylococcus aureus [9] = assay: Antibacterial activity against Staphylococcus aureus NCTC 8325 harboring genetic deletion of mepRA gene and carrying expression vector pG154 with mepA gene after 16 to 20 hrs by broth microdilution method in presence of anhydrous tetracycline; assay type: functional
Method in brief: as §2

Staphylococcus aureus [10] = assay: Antibacterial activity against Staphylococcus aureus NCTC 8325 carrying expression vector pG154 with mepA gene after 16 to 20 hrs by broth microdilution method; assay type: functional
Method in brief: as §1

Staphylococcus aureus [11] = assay: Antibacterial activity against Staphylococcus aureus NCTC 8325 carrying expression vector pG154 after 16 to 20 hrs by broth microdilution method in presence of anhydrous tetracycline; assay type: functional
Method in brief: as §2

Staphylococcus aureus [12] = assay: Antibacterial activity against Staphylococcus aureus NCTC 8325 harboring genetic deletion of mepRA gene and carrying expression vector pG154 after 16 to 20 hrs by broth microdilution method; assay type: functional
Method in brief: as §1

Staphylococcus aureus [13] = assay: Antibacterial activity against Staphylococcus aureus NCTC 8325 harboring genetic deletion of mepRA gene and carrying expression vector pG154 with mepA gene after 16 to 20 hrs by broth microdilution method; assay type: functional
Method in brief: as §1

Staphylococcus aureus [14] = assay: Antibacterial activity against Staphylococcus aureus NCTC 8325 after 16 to 20 hrs by broth microdilution method in presence of efflux pump inhibitor reserpine; assay type: functional
Method in brief: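 Broth microdilution in cation-adjusted MHB with reserpine at 20 µg/ml final in the medium as efflux inhibitor. Twofold DMSO dilutions were made (2% DMSO final) with 1 × 10^4 cells per well. Incubation was 37 °C for 16–20 h, with growth read at 600 nm.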

**Q.** With `CCn1cc(C(=O)O)c(=O)c2ccc(C)nc21` [NALIDIXIC ACID] as the compound, how does the MIC (Staphylococcus aureus [1]) read?
**A.** 50 µg/mL (≈ 215 µM)

**Q.** And the MIC (Staphylococcus aureus [2])?
**A.** 100 µg/mL (≈ 431 µM)

**Q.** For `NC[C@H]1O[C@H](O[C@H]2[C@H](O)[C@@H](O[C@H]3O[C@H](CO)[C@@H](O)[C@H](N)[C@H]3O)[C@H](N)C[C@@H]2N)[C@H](O)[C@@H](O)[C@@H]1O` [KANAMYCIN], which MIC (Staphylococcus aureus [1]) is on record?
**A.** 8 µg/mL (≈ 16.5 µM)

**Q.** And the Selectivity ratio [3]?
**A.** 4

**Q.** What about the MIC (Staphylococcus aureus [2]) of the same compound?
**A.** 2 µg/mL (≈ 4.13 µM)

**Q.** What does the source list for `O=C(O)c1cn(C2CC2)c2cc(N3CCNCC3)c(F)cc2c1=O` [CIPROFLOXACIN]?
**A.** MIC (Staphylococcus aureus [1]): 0.391 µg/mL (≈ 1.18 µM); Selectivity ratio [3]: 2; MIC (Staphylococcus aureus [2]): 0.195 µg/mL (≈ 0.589 µM)

**Q.** Which results are given for `c1cc2cc(-c3ccc4cc(-c5ccc6oc(C7=NCCN7)cc6c5)[nH]c4c3)[nH]c2cc1C1=NCCN1`?
**A.** MIC (Staphylococcus aureus [1]): 1 µg/mL (≈ 2.06 µM); MIC (Staphylococcus aureus [4]): 1 µg/mL (≈ 2.06 µM); MIC (Staphylococcus aureus [5]): 0.5 µg/mL (≈ 1.03 µM); MIC (Staphylococcus aureus [6]): 0.25 µg/mL; MIC (Staphylococcus aureus [7]): 0.5 µg/mL; MIC (Staphylococcus aureus [8]): 1 µg/mL (≈ 2.06 µM); MIC (Staphylococcus aureus [9]): 0.5 µg/mL; MIC (Staphylococcus aureus [10]): 1 µg/mL (≈ 2.06 µM); MIC (Staphylococcus aureus [11]): 1 µg/mL; MIC (Staphylococcus aureus [12]): 1 µg/mL (≈ 2.06 µM); MIC (Staphylococcus aureus [13]): 0.5 µg/mL (≈ 1.03 µM); MIC (Staphylococcus aureus [2]): 0.5 µg/mL (≈ 1.03 µM); MIC (Staphylococcus aureus [14]): 0.25 µg/mL

**Q.** For `CN[C@@H]1[C@H](O)[C@H](NC)[C@H]2O[C@@]3(O)C(=O)C[C@@H](C)O[C@H]3O[C@@H]2[C@H]1O` [SPECTINOMYCIN], which MIC (Staphylococcus aureus [1]) is on record?
**A.** 128 µg/mL (≈ 385 µM)

**Q.** What about the MIC (Staphylococcus aureus [2]) of the same compound?
**A.** 128 µg/mL (≈ 385 µM)

**Q.** Which MIC (Staphylococcus aureus [1]) does the source give for `CC1(C)S[C@@H]2[C@H](NC(=O)C(C(=O)O)c3ccccc3)C(=O)N2[C@H]1C(=O)O` (some centres undefined) [CARBENICILLIN] here?
**A.** 0.0625 µg/mL (≈ 0.165 µM)

**Q.** What about the MIC (Staphylococcus aureus [2]) of the same compound?
**A.** 0.0625 µg/mL (≈ 0.165 µM)

**Q.** With `C/C(=C\C(=O)OCCCCCCCCC(=O)O)C[C@@H]1OC[C@H](C[C@@H]2O[C@H]2[C@@H](C)[C@H](C)O)[C@@H](O)[C@H]1O` [MUPIROCIN] as the compound, how does the MIC (Staphylococcus aureus [1]) read?
**A.** 0.0312 µg/mL (≈ 0.0624 µM)

**Q.** What about the MIC (Staphylococcus aureus [2]) of the same compound?
**A.** 0.0312 µg/mL (≈ 0.0624 µM)

**Q.** For `CO[C@H]1/C=C/O[C@@]2(C)Oc3c(C)c(O)c4c(O)c(c(/C=N/N5CCN(C)CC5)c(O)c4c3C2=O)NC(=O)/C(C)=C\C=C\[C@H](C)[C@H](O)[C@@H](C)[C@@H](O)[C@@H](C)[C@H](OC(C)=O)[C@@H]1C` [RIFAMPIN], which MIC (Staphylococcus aureus [1]) is on record?
**A.** 0.0122 µg/mL (≈ 0.0148 µM)

**Q.** What about the MIC (Staphylococcus aureus [2]) of the same compound?
**A.** 0.0122 µg/mL (≈ 0.0148 µM)

**Q.** What does the source list for `CCN1CCN(c2cc3c(cc2F)c(=O)c(C(=O)O)cn3C2CC2)CC1` [ENROFLOXACIN]?
**A.** MIC (Staphylococcus aureus [1]): 0.125 µg/mL (≈ 0.348 µM); MIC (Staphylococcus aureus [2]): 0.125 µg/mL (≈ 0.348 µM)

**Q.** What does the source list for `O=C(N[C@H](CO)[C@H](O)c1ccc([N+](=O)[O-])cc1)C(Cl)Cl` [CHLORAMPHENICOL]?
**A.** MIC (Staphylococcus aureus [1]): 8 µg/mL (≈ 24.8 µM); MIC (Staphylococcus aureus [2]): 8 µg/mL (≈ 24.8 µM)

**Q.** Which MIC (Staphylococcus aureus [2]) does the source give for GENTAMICIN here?
**A.** 0.25 µg/mL
